Compound activity deposited in PubChem by Broad Institute.
MITF act – activators of MITF-driven TRPM1 promoter activity in SK-MEL-5 cells; SK-MEL-5 TRPM1-promoter luciferase, 24 h; % of positive control, neutral wells = 0; 300,000 tested, 0.75% active; activation, % at 12.5 µM; AID 588334;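 active = mean activation of at least 80% with every replicate also reaching 80%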
Xi reactivation – reactivates the inactive X chromosome in mouse fibroblasts. 360,000 tested, 0.055% active. AID 743238. XiGFP mouse fibroblasts, % GFP-positive cells imaging, 3 d; cells co-treated with 5-aza-dC sensitizer; scaled so ellipticine positive control = 100%. activation, % at 7.58 µM;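 active = mean normalized replicate activation at least 10% and every replicate at or above 10%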
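System: XiGFP fibroblasts, SV40-immortalized. Medium: DMEM plus 5-aza-dC sensitizer. Doses: single point. Timing: 3 d treatment, 15 min room-temperature fixation. Control set: ellipticine 6 µM.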
Wnt bcat act – activates Wnt/beta-catenin signaling in a reporter cell assay; activator, plate reader; activation, % at 9.35 µM; 300,000 tested, 1.2% active; AID 743398; in the data active = activation above about 30%, passing the limit was not always enough
esBAF inh – inhibitors of esBAF chromatin remodeling in mouse ES cells. reporter increase, % at 12.5 µM. 350,000 tested, 2% active. Bmi1-luciferase knock-in reporter, 24 h; 100% = twice the neutral-well signal; in the data active = activation above about 40%;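 also: a rise in the Bmi1 reporter signal indicates esBAF inhibition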
CASP6 VEID inh – blocks human caspase-6 cleavage activity; P55212; purified caspase-6, Z-VEID-R110 cleavage fluorescence; inhibition, % at 12.5 µM; 350,000 tested, 0.53% active;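 active = mean inhibition across replicates at least about 35%, with every replicate also reaching that limit, limit read from the data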
Target sequence (P55212 24-179 limits assumed): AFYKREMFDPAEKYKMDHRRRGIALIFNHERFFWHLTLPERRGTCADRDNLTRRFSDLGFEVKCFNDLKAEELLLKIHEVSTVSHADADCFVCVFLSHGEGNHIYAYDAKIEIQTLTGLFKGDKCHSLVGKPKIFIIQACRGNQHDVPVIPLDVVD
Target sequence (P55212 194-293 limits assumed): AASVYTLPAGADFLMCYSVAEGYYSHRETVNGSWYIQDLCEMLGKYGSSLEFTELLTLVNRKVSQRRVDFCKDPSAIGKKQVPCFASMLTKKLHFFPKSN
NSD2 inh – blocks human histone methyltransferase NSD2. O96028. 310,000 tested, 0.54% active. inhibition, % at 12.5 µM. NSD2 peptide methylation, AlphaScreen, 120 min. AID 743445; in the data active = inhibition above about 50%
Alpha artifact – interferes with AlphaScreen signal, flagging NSD2 false positives | 1,500 tested, 9.4% active | AC35, µM (titrated, usually from 10 µM) | AID 1053174 | shares compounds with NSD2 inh | AlphaScreen artifact counterscreen, preloaded methylated H4 peptide; call rule not given here
Each line names hits and unclear results; the compound was inactive in the other large screens (follow-up assays come after a bar, where shown). Only some compounds are listed: those with a hit (about 3% of all), similar ones and a draw of the others.

CCOc1ccccc1NC(=O)C1CCCN1C(=O)c1cccs1 (configuration not stated)	NSD2 inh 108 | Alpha artifact inactive
CCOC(=O)c1cc(-c2ccc(F)cc2)nc2c1c(=O)[nH]c(=O)n2Cc1ccccc1	NSD2 inh 86.0 | Alpha artifact inactive
CSc1ncc(-c2ccccc2)cn1	none (no result: esBAF inh)
CCOC(=O)c1cc(NC(=O)CN2CCCC2)cc(C(=O)OCC)c1	NSD2 inh 96.4 | Alpha artifact inactive
COC(=O)c1c(SCC(=O)Nc2ccc(C)c(C)c2)nc(=O)[nH]c1C	NSD2 inh 116 | Alpha artifact inactive
Cc1cccc(NC(=O)COC(=O)c2cccc(S(=O)(=O)N3CCCCCC3)c2)c1	none
COc1ccccc1OCC(=O)Nc1ccccc1C(=O)N1CCCC1	NSD2 inh 80.0 | Alpha artifact inactive
CN(C1=C(NC(=O)c2ccccc2)C(=O)c2ccccc2C1=O)C1CCS(=O)(=O)C1 (configuration not stated)	CASP6 VEID inh 78, NSD2 inh 109 (no result: Wnt bcat act, esBAF inh) | Alpha artifact inactive
COC(=O)N/N=C1/C/C(=N\NC(=O)OC)c2ccccc21	CASP6 VEID inh 91, NSD2 inh 97 (no result: Wnt bcat act, esBAF inh) | Alpha artifact inactive
CCCOc1c(Br)cc(C2C3=C(CCCC3=O)N(C)C3=C2C(=O)CCC3)cc1OC	none (no result: esBAF inh, NSD2 inh)
COc1ccc(S(=O)(=O)Nc2cc(SCC(=O)O)c(O)c3ccccc23)cc1	CASP6 VEID inh 93, NSD2 inh 121 | Alpha artifact inactive
CCCc1[nH]n(-c2nc3ccccc3s2)c(=O)c1C=NCCCN(CC)CC	NSD2 inh 54 (no result: esBAF inh) | Alpha artifact inactive
C[C@H]1CN([C@@H](C)CO)C(=O)CCCn2cc(nn2)CO[C@H]1CN(C)Cc1cccnc1	none (no result: MITF act, Wnt bcat act, NSD2 inh)
CCN(CC)CCCNc1nc(CN2CCOCC2)nc2sc3c(c12)CCC3	NSD2 inh 54.3 (no result: esBAF inh) | Alpha artifact inactive
CCN(CC)CCCN=C(C)C1=C(O)c2ccccc2C1=O	NSD2 inh 66.4 (no result: MITF act, esBAF inh) | Alpha artifact inactive
CCc1c(C)nc2ncnn2c1Nc1ccc(C)cc1	NSD2 inh 55 (no result: MITF act) | Alpha artifact inactive
CS(=O)(=O)N1CCN(c2ccccc2NC(=O)c2cccc3ccccc23)CC1	none (no result: Xi reactivation, CASP6 VEID inh)
O=C(Nc1ccccc1F)N[C@@H]1CC[C@H](CCNS(=O)(=O)c2ccc(F)cc2)O[C@H]1CO	none (no result: MITF act, Wnt bcat act, NSD2 inh)
COc1cccc(-c2ccc3c(c2)O[C@H](CN(C)C(=O)C2CC2)[C@H](C)CN([C@@H](C)CO)S3(=O)=O)c1	none (no result: MITF act, Wnt bcat act, esBAF inh, NSD2 inh)
O=[N+]([O-])c1ccc(Sc2cccc[n+]2[O-])c2nonc12	Xi reactivation 59, CASP6 VEID inh 62, NSD2 inh 129 (no result: esBAF inh) | Alpha artifact 7.8µM
COc1cc(C(=O)NC(C)c2ccc3ccccc3c2)cc(Cl)c1O (configuration not stated)	NSD2 inh 74.3 | Alpha artifact inactive
Cc1ccc(S(=O)(=O)N2CCC(NC(=O)c3cccnc3)CC2)cc1Cl	NSD2 inh 63.4 (no result: MITF act) | Alpha artifact inactive
COc1ccc2ccccc2c1C1CC(=O)N2CN(C)CSC2=C1C#N (configuration not stated)	NSD2 inh 88.7 (no result: Xi reactivation) | Alpha artifact inactive
O=C(CC1CC1)Nc1ccc2c(c1)[C@@H]1C[C@@H](CC(=O)N3CCc4ccccc4C3)O[C@@H](CO)[C@@H]1O2	none (no result: MITF act, Wnt bcat act, NSD2 inh)
CCOC(=O)CCCCC(=O)c1[nH]c(=O)[nH]c1CSc1nc2ccccc2[nH]1	NSD2 inh 100 (no result: Xi reactivation, CASP6 VEID inh) | Alpha artifact inactive
CC(C)C#Cc1ccc([C@H]2[C@@H](CO)N3C(=O)CN(C(=O)Cc4cccnc4)C[C@H]23)cc1	none (no result: MITF act, Wnt bcat act, esBAF inh, CASP6 VEID inh, NSD2 inh)
Cc1ccc(OCc2cc(C(=O)N3CCCCCCC3)no2)cc1C	none
O=C(Nc1nnc(SCc2cccc3ccccc23)s1)C1COc2ccccc2O1 (configuration not stated)	NSD2 inh 63.0 | Alpha artifact inactive
O=C1[C@@H](Cc2ccc(F)cc2)CCn2cc(nn2)COC[C@H]2CCCN12	none (no result: MITF act, Wnt bcat act, esBAF inh, CASP6 VEID inh, NSD2 inh)
CCOC(=O)c1cccc(P(C)(C)=O)c1	NSD2 inh 78.6 | Alpha artifact inactive
O=C(NC1CCC1)[C@H]1[C@H](CO)[C@H]2Cn3c(ccc(C4=CCCC4)c3=O)[C@H]2N1C(=O)C1CCCC1	none (no result: MITF act, Wnt bcat act, NSD2 inh)
Cn1c(=O)c2c(nc(CN3CCc4ccccc4C3)n2CCc2ccccc2)n(C)c1=O	NSD2 inh 69 (no result: MITF act, Xi reactivation, Wnt bcat act, esBAF inh, CASP6 VEID inh) | Alpha artifact inactive
Nn1c(CSc2nc3ccccc3o2)nnc1CSc1nc2ccccc2o1	none (no result: Xi reactivation, CASP6 VEID inh)
CCCC#Cc1ccc2c(c1)COc1c3ccccc3nn1-2	Wnt bcat act inconclusive (no result: NSD2 inh)
COC(=O)[C@H](Cc1c[nH]c2ccccc12)NC(=O)Cc1c[nH]c2ccccc12	none
CCN(CC)S(=O)(=O)c1ccc(-c2cn3cc(Cl)ccc3n2)cc1	NSD2 inh 76.8 | Alpha artifact inactive
COc1ccc(Nc2oc(COc3ccc(C)cc3)nc2C#N)cc1	none (no result: MITF act, Xi reactivation, Wnt bcat act, CASP6 VEID inh)
CCc1ccc(N2C(=O)C3C(C2=O)N2CCCN2C3c2ccccc2)cc1 (configuration not stated)	NSD2 inh 64 (no result: MITF act, esBAF inh) | Alpha artifact inactive
C[C@@H]1CN([C@@H](C)CO)S(=O)(=O)c2ccc(C3=CCCCC3)cc2O[C@H]1CN(C)C(=O)c1ccc(F)cc1	none (no result: MITF act, Wnt bcat act, NSD2 inh)
CC(C)NC(=O)N(C)C[C@H]1Oc2ncc(C#CC3CCCCC3)cc2C(=O)N([C@H](C)CO)C[C@H]1C	none (no result: MITF act, Wnt bcat act, CASP6 VEID inh, NSD2 inh)
COc1ccc2nc(N(CCN(C)C)C(=O)c3ccc4ccccc4c3)sc2c1	none
Cc1ccc(-n2ncc3c(NCc4cccnc4)ncnc32)c(C)c1	none (no result: esBAF inh, CASP6 VEID inh)
O=C(CCCN1C(=O)/C(=C\c2ccco2)SC1=S)Nc1ccc(O)cc1C(=O)O	NSD2 inh 104 (no result: CASP6 VEID inh) | Alpha artifact inactive
O=C(O)CC1S/C(=N/N=C/c2ccc(-c3ccccc3[N+](=O)[O-])o2)NC1=O (configuration not stated)	NSD2 inh 91 (no result: Xi reactivation, CASP6 VEID inh) | Alpha artifact inactive
Cc1ccc(S(=O)(=O)N(C)C[C@H]2Oc3c(NC(=O)C4CCCCC4)cccc3C(=O)N([C@@H](C)CO)C[C@@H]2C)cc1	none (no result: MITF act, Wnt bcat act, NSD2 inh)
C[C@H]1CN([C@@H](C)CO)C(=O)c2cc(C#CC3CCCCC3)cnc2O[C@@H]1CN(C)C	none (no result: MITF act, Wnt bcat act, CASP6 VEID inh, NSD2 inh)
O=C(CCCN1C(=O)/C(=C/c2ccco2)SC1=S)Nc1cccc(C(=O)O)c1	CASP6 VEID inh 55, NSD2 inh 125 (no result: esBAF inh) | Alpha artifact inactive
CN(C)S(=O)(=O)c1ccc(NC(=O)CCNC(=O)c2ccco2)cc1	NSD2 inh 59 | Alpha artifact inactive
CN1CCC(NC(=O)NC2CCCCC2)CC1	none
CNC[C@@H]1OCCCC[C@H](C)Oc2ccc(NC(=O)Cc3ccccc3)cc2C(=O)N([C@@H](C)CO)C[C@@H]1C	none (no result: MITF act, Wnt bcat act, NSD2 inh)
